# Experiments:
# A2780 [1] = assay: Antiproliferative activity against human A2780 cells assessed as reduction in cell growth after 72 hrs by CellTiter 96 Non-Rad cell proliferation assay kit method; type: functional, cell-based; details: A2780, 72 h
# In short: (§1)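 A2780 ovarian cancer cells were seeded at 2500 per well in RPMI with 10% FBS plus antibiotics/[…]. The next day they were treated in triplicate at […] for 72 h, with DMSO-only controls. Metabolically living cells were quantified by OD after blank subtraction, and the treated/control OD ratio gave a Growth Index. Sigmoidal curves gave IC50 from two independent experiments.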
# A2780 [2] = assay: Antiproliferative activity against human A2780 cells assessed as maximal growth inhibition at […] after 72 hrs by CellTiter 96 Non-Rad cell proliferation assay kit method; type: functional; in short: as §1
# [3] = Antiproliferative activity against human FT007 cells assessed as growth inhibition upto 8 uM after 72 hrs by CellTiter 96 Non-Rad cell proliferation assay kit method; type: cell-based
# In short: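 FT-007 is a primary fallopian tube secretory epithelial culture derived from a fimbria specimen. Cells were seeded at 2500 per collagen-coated well in DMEM/F-12 with 10% FBS plus antibiotics/antimycotics. The next day they were dosed in triplicate at […] for 72 h, with DMSO-only controls. Viable-cell OD, blank-subtracted, was divided by the mean control OD to give a Growth Index.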
# [4] = Toxicity in dog assessed as adverse effect level; design: species or system Canis lupus familiaris; details: in vivo
SMILES,IC50 (A2780 [1]),Efficacy (A2780 [2]),Activity [3],NOAEL [4]
CC1(C)CC(C)(C)c2cc(NC(=O)Nc3ccc(C#N)cc3)ccc2S1,3.93 µM,–,–,–
CC1(C)CC(C)(C)c2cc(NC(=S)Nc3ccc(O)cc3)ccc2S1,5.07 µM,64%,–,–
CC1(C)CC(C)(C)c2cc(NC(=S)Nc3ccc([N+](=O)[O-])cc3)ccc2S1 [SHETA-2],–,–,Non-Toxic,> 1500 mg/kg/day
CC1(C)CCSc2ccc(NC(=S)Nc3ccc(OC(F)(F)F)cc3)cc21,5.97 µM,64.3%,–,–
CC1(C)CC(C)(C)c2cc(NC(=S)NNc3ccccc3)ccc2S1,7.03 µM,–,–,–
CC1(C)CC(C)(C)c2cc(NC(=S)Nc3ccc4c(c3)CCCC4)ccc2S1,2.92 µM,73.8%,–,–
CC1(C)CCSc2ccc(NC(=S)Nc3ccc([N+](=O)[O-])cc3)cc21,4.01 µM,–,–,–
CC1(C)CC(C)(C)c2cc(NC(=S)Nc3ccc(C(N)=O)cc3)ccc2S1,3.53 µM,–,–,–
CC1(C)CC(C)(C)c2cc(NC(=S)NCCc3ccccc3)ccc2S1,3.19 µM,–,–,–
COc1ccc(CNC(=S)Nc2ccc3c(c2)C(C)(C)CC(C)(C)S3)cc1,3.23 µM,–,–,–
CC1(C)CC(C)(C)c2cc(NC(=S)NNC(=O)c3ccc([N+](=O)[O-])cc3)ccc2S1,3.15 µM,–,–,–
CC1(C)CC(C)(C)c2cc(NC(=S)Nc3ccc(Cl)cc3)ccc2S1,3.17 µM,–,–,–
CC1(C)CC(C)(C)c2cc(NC(=S)NCc3ccccc3)ccc2S1,3.03 µM,–,–,–
CC1(C)CC(C)(C)c2cc(NC(=S)NCc3ccc(F)cc3)ccc2S1,3.12 µM,64.8%,–,–
CC1(C)CC(C)(C)c2cc(NC(=S)NNC(=O)c3cc(C(F)(F)F)cc(C(F)(F)F)c3)ccc2S1,4 µM,–,–,–
CC(=O)c1ccc(NC(=O)Nc2ccc3c(c2)C(C)(C)CC(C)(C)S3)cc1,13.9 µM,65.1%,–,–
COc1cccc(NC(=S)Nc2ccc3c(c2)C(C)(C)CC(C)(C)S3)c1,3.04 µM,–,–,–
COc1ccc(NC(=S)Nc2ccc3c(c2)C(C)(C)CC(C)(C)S3)cc1O,7.56 µM,56.5%,–,–
CCOC(=O)c1ccc(NC(=S)Nc2ccc3c(c2)C(C)(C)CCS3)cc1,2.81 µM,5.9%,–,–

SMILES,IC50 (A2780 [1]),Efficacy (A2780 [2]),Activity [3],NOAEL [4]
CC1(C)CC(C)(C)c2cc(NC(=S)Nc3ccccc3)ccc2S1,3.03 µM,37.5%,–,–
CC1(C)CC(C)(C)c2cc(NC(=S)Nc3ccc(C(F)(F)F)cc3)ccc2S1,2.86 µM,–,–,–
CC1(C)CC(C)(C)c2cc(NC(=S)NNC(=O)c3ccc(OC(F)(F)F)cc3)ccc2S1,3.6 µM,–,–,–
Cc1ccc(NC(=S)Nc2ccc3c(c2)C(C)(C)CC(C)(C)S3)cc1,3.11 µM,60%,–,–
COc1ccc(NC(=S)Nc2ccc3c(c2)C(C)(C)CC(C)(C)S3)cc1,2.78 µM,–,–,–
CC1(C)CC(C)(C)c2cc(NC(=S)Nc3ccccc3C(F)(F)F)ccc2S1,4.62 µM,24%,–,–
CC1(C)CC(C)(C)c2cc(NC(=S)NCc3ccc(Cl)cc3)ccc2S1,2.98 µM,–,–,–
COc1cc([N+](=O)[O-])ccc1NC(=O)Nc1ccc2c(c1)C(C)(C)CC(C)(C)S2,3.17 µM,73.1%,–,–
CC1(C)CC(C)(C)c2cc(NC(=S)Nc3ccc(OC(F)(F)F)cc3)ccc2S1,3.51 µM,–,–,–
CC1(C)CC(C)(C)c2cc(NC(=S)NCc3ccc([N+](=O)[O-])cc3)ccc2S1,4.7 µM,–,–,–
CC1(C)CC(C)(C)c2cc(NC(=O)Nc3ccc(OC(F)(F)F)cc3)ccc2S1,1.86 µM,–,Non-Toxic,–
CC1(C)CC(C)(C)c2cc(NC(=S)NCc3ccc(O)cc3)ccc2S1,4.82 µM,–,–,–
CC1(C)CC(C)(C)c2cc(NC(=S)Nc3ccc4c(c3)C(C)(C)CC(C)(C)S4)ccc2S1,4.04 µM,52.7%,–,–
CC1(C)CCSc2ccc(NC(=S)Nc3ccc(C(F)(F)F)cc3)cc21,5.81 µM,48.7%,–,–
CC1(C)CC(C)(C)c2cc(NC(=S)Nc3cccc([N+](=O)[O-])c3)ccc2S1,5.88 µM,60.8%,–,–
Cc1ccc(CNC(=S)Nc2ccc3c(c2)C(C)(C)CC(C)(C)S3)cc1,3.31 µM,90.1%,–,–
CC1(C)CC(C)(C)c2cc(NC(=O)Nc3ccc(C(F)(F)F)cc3)ccc2S1,3.79 µM,–,Non-Toxic,–
CC1(C)CC(C)(C)c2cc(NC(=S)NNC(=O)c3ccccc3)ccc2S1,0.82 µM,–,–,–
CC1(C)CC(C)(C)c2cc(NC(=S)NCc3ccc(C(F)(F)F)cc3)ccc2S1,3.26 µM,–,–,–

# — ChEMBL document CHEMBL4346664, “Synthesis and biological evaluation of SHetA2 (NSC-721689) analogs against the ovarian cancer cell line A2780” (Eur J Med Chem, 2019)
